pIC50: −log10 of the molar value.
tested on: HL-60; assay: Cytotoxicity against human HL60 cells after 72 hrs by XTT assay; format: functional, cell-based; details: HL-60, 72 h
Summary of the method: (§1)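 Cells grown in DMEM (A549, HT-29, HeLa) or RPMI1640 (HL-60), both with 10% heat-inactivated fetal bovine serum, were exposed to compound across a concentration range for 72 h at 37 °C in humidified air/CO₂ (19/1), then read by XTT. Measurements were in triplicate. IC50 is the concentration giving 50% proliferation inhibition versus untreated controls, reported as mean ± S.D. of three independent determinations.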

Going from CC(=O)c1c(O)cc2c(c1O)CCC(C)(CC/C=C(\C)CCC=C(C)C)O2 (configuration not stated) to CC(=O)c1c(O)cc(O)c(C/C=C(\C)CCC=C(C)C)c1O, the pIC50 rises from 4.51 to 4.72 (0.21 log units). The second is the more potent here.

CCCCCCCCCCCCCCCCCCOc1cc(O)c(C(C)=O)c(O)c1 and CCCCCCCCCCCCCCCCCCOc1cc(O)cc(O)c1C(C)=O cannot be ordered by pIC50: less than 4.00 for the first, less than 4.00 for the second.

CC(=O)c1c(O)cc2c(c1O)CCC(C)(C)O2 and CC(=O)c1c(O)cc(O)c2c1OC(C)(C)CC2 cannot be ordered by pIC50: less than 4.00 for the first, less than 4.00 for the second.

Compared with CC(=O)c1c(OC/C=C(\C)CC/C=C(\C)CCC=C(C)C)cc(O)c(C/C=C(\C)CC/C=C(\C)CCC=C(C)C)c1O, CC(=O)c1c(O)c(C/C=C(\C)CCC=C(C)C)c(O)c(C/C=C(\C)CCC=C(C)C)c1O is 0.23 log units higher in pIC50: 4.49 for the first, 4.72 for the second.

Going from CC(=O)c1c(O)c(CC=C(C)C)c(O)c(CC=C(C)C)c1O to CC(=O)c1c(O)cc(O)c(C/C=C(\C)CC/C=C(\C)CCC=C(C)C)c1O, the pIC50 rises from less than 4.00 to 4.85.

CCCCCCCC/C=C\CCCCCCCCOc1cc(O)cc(O)c1C(C)=O and CCCCCCCC/C=C\CCCCCCCCOc1cc(O)c(C(C)=O)c(O)c1 are the same in pIC50: 4.49 for the first, 4.49 for the second.

CC(=O)c1c(O)cc(O)cc1OC/C=C(\C)CC/C=C(\C)CCC=C(C)C and CC(=O)c1c(O)cc(OC/C=C(\C)CC/C=C(\C)CCC=C(C)C)cc1O are within 0.2 log units of each other in pIC50: 4.51 for the first, 4.49 for the second.

COc1cc(O)c(C(C)=O)c(OC)c1 [XANTHOXYLIN] and CC(=O)c1c(O)cc(O)cc1OCC=C(C)C cannot be ordered by pIC50: less than 4.00 for the first, less than 4.00 for the second.

Going from CC(=O)c1c(O)cc(OCC=C(C)C)cc1O to CC(=O)c1c(O)cc(O)cc1O [2,4,6-TRIHYDROXYACETOPHENONE], the pIC50 falls from 4.49 to less than 4.00. The first is the more potent here.

Going from CC(=O)c1c(O)c2c(c3c1OC(C)(C)CC3)OC(C)(C)CC2 to CC(=O)c1ccc(C)cc1O, the pIC50 falls from 4.51 to less than 4.00.

First: CCCCCCCC/C=C\CCCCCCCCc1c(O)cc(O)c(C(C)=O)c1O
Second: CCCCCCCCCCCCCCCCCCc1c(O)cc(O)c(C(C)=O)c1O
The pIC50 of the first is lower: less than 4.00 for the first, 4.51 for the second.

Molecule CCCCCCCC/C=C\CCCCCCCCOc1cc(O)c(C(C)=O)c(OCCCCCCCC/C=C\CCCCCCCC)c1 has a pIC50 of less than 4.00.

tested on: HeLa; assay: Cytotoxicity against human HeLa cells after 72 hrs by XTT assay; format: functional, cell-based; details: not given; summary of the method: as §1

CC(=O)c1c(O)cc2c(c1O)CCC(C)(CC/C=C(\C)CCC=C(C)C)O2 (configuration not stated) and CC(=O)c1c(O)cc(O)c(C/C=C(\C)CCC=C(C)C)c1O are within 0.2 log units of each other in pIC50: 4.52 for the first, 4.68 for the second.

CCCCCCCCCCCCCCCCCCOc1cc(O)c(C(C)=O)c(O)c1 and CCCCCCCCCCCCCCCCCCOc1cc(O)cc(O)c1C(C)=O cannot be ordered by pIC50: less than 4.00 for the first, less than 4.00 for the second.

CC(=O)c1c(O)cc2c(c1O)CCC(C)(C)O2 and CC(=O)c1c(O)cc(O)c2c1OC(C)(C)CC2 cannot be ordered by pIC50: less than 4.00 for the first, less than 4.00 for the second.

Going from CC(=O)c1c(OC/C=C(\C)CC/C=C(\C)CCC=C(C)C)cc(O)c(C/C=C(\C)CC/C=C(\C)CCC=C(C)C)c1O to CC(=O)c1c(O)c(C/C=C(\C)CCC=C(C)C)c(O)c(C/C=C(\C)CCC=C(C)C)c1O, the pIC50 rises from less than 4.00 to 4.51. The second is the more potent here.

First: CC(=O)c1c(O)c(CC=C(C)C)c(O)c(CC=C(C)C)c1O
Second: CC(=O)c1c(O)cc(O)c(C/C=C(\C)CC/C=C(\C)CCC=C(C)C)c1O
The pIC50 of the first is lower: less than 4.00 for the first, 4.89 for the second.

CCCCCCCC/C=C\CCCCCCCCOc1cc(O)cc(O)c1C(C)=O and CCCCCCCC/C=C\CCCCCCCCOc1cc(O)c(C(C)=O)c(O)c1 are the same in pIC50: 4.51 for the first, 4.51 for the second.

CC(=O)c1c(O)cc(O)cc1OC/C=C(\C)CC/C=C(\C)CCC=C(C)C and CC(=O)c1c(O)cc(OC/C=C(\C)CC/C=C(\C)CCC=C(C)C)cc1O are within 0.2 log units of each other in pIC50: 4.51 for the first, 4.54 for the second.

COc1cc(O)c(C(C)=O)c(OC)c1 [XANTHOXYLIN] and CC(=O)c1c(O)cc(O)cc1OCC=C(C)C cannot be ordered by pIC50: less than 4.00 for the first, less than 4.00 for the second.

Going from CC(=O)c1c(O)cc(OCC=C(C)C)cc1O to CC(=O)c1c(O)cc(O)cc1O [2,4,6-TRIHYDROXYACETOPHENONE], the pIC50 falls from 4.52 to less than 4.00. The first is the more potent here.

CC(=O)c1c(O)c2c(c3c1OC(C)(C)CC3)OC(C)(C)CC2 and CC(=O)c1ccc(C)cc1O cannot be ordered by pIC50: less than 4.00 for the first, less than 4.00 for the second.

Going from CCCCCCCC/C=C\CCCCCCCCc1c(O)cc(O)c(C(C)=O)c1O to CCCCCCCCCCCCCCCCCCc1c(O)cc(O)c(C(C)=O)c1O, the pIC50 rises from less than 4.00 to 4.55. The second is the more potent here.

In the case of CCCCCCCC/C=C\CCCCCCCCOc1cc(O)c(C(C)=O)c(OCCCCCCCC/C=C\CCCCCCCC)c1, the pIC50 was less than 4.00.

tested on: HT-29; assay: Cytotoxicity against human HT-29 cells after 72 hrs by XTT assay; format: functional, cell-based; details: HT-29, 72 h
Summary of the method: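 Cells grown in DMEM (A549, HT-29, HeLa) or RPMI1640 (HL-60), both with 10% heat-inactivated fetal bovine serum, were exposed to compound across a concentration range for 72 h at 37 °C in humidified air/CO₂ (19/1), then read by XTT. Measurements were in triplicate.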

Going from CC(=O)c1c(O)cc2c(c1O)CCC(C)(CC/C=C(\C)CCC=C(C)C)O2 (configuration not stated) to CC(=O)c1c(O)cc(O)c(C/C=C(\C)CCC=C(C)C)c1O, the pIC50 rises from less than 4.00 to 4.72.

CCCCCCCCCCCCCCCCCCOc1cc(O)c(C(C)=O)c(O)c1 and CCCCCCCCCCCCCCCCCCOc1cc(O)cc(O)c1C(C)=O cannot be ordered by pIC50: less than 4.00 for the first, less than 4.00 for the second.

CC(=O)c1c(O)cc2c(c1O)CCC(C)(C)O2 and CC(=O)c1c(O)cc(O)c2c1OC(C)(C)CC2 cannot be ordered by pIC50: less than 4.00 for the first, less than 4.00 for the second.

First: CC(=O)c1c(OC/C=C(\C)CC/C=C(\C)CCC=C(C)C)cc(O)c(C/C=C(\C)CC/C=C(\C)CCC=C(C)C)c1O
Second: CC(=O)c1c(O)c(C/C=C(\C)CCC=C(C)C)c(O)c(C/C=C(\C)CCC=C(C)C)c1O
The pIC50 of the first is lower: less than 4.00 for the first, 4.70 for the second.

Going from CC(=O)c1c(O)c(CC=C(C)C)c(O)c(CC=C(C)C)c1O to CC(=O)c1c(O)cc(O)c(C/C=C(\C)CC/C=C(\C)CCC=C(C)C)c1O, the pIC50 rises from less than 4.00 to 4.74.

Compared with CCCCCCCC/C=C\CCCCCCCCOc1cc(O)cc(O)c1C(C)=O, CCCCCCCC/C=C\CCCCCCCCOc1cc(O)c(C(C)=O)c(O)c1 is higher in pIC50: less than 4.00 for the first, 4.51 for the second. The second is the more potent here.

CC(=O)c1c(O)cc(O)cc1OC/C=C(\C)CC/C=C(\C)CCC=C(C)C and CC(=O)c1c(O)cc(OC/C=C(\C)CC/C=C(\C)CCC=C(C)C)cc1O are within 0.2 log units of each other in pIC50: 4.54 for the first, 4.51 for the second.

COc1cc(O)c(C(C)=O)c(OC)c1 [XANTHOXYLIN] and CC(=O)c1c(O)cc(O)cc1OCC=C(C)C cannot be ordered by pIC50: less than 4.00 for the first, less than 4.00 for the second.

Compared with CC(=O)c1c(O)cc(OCC=C(C)C)cc1O, CC(=O)c1c(O)cc(O)cc1O [2,4,6-TRIHYDROXYACETOPHENONE] is lower in pIC50: 4.51 for the first, less than 4.00 for the second.

Going from CC(=O)c1c(O)c2c(c3c1OC(C)(C)CC3)OC(C)(C)CC2 to CC(=O)c1ccc(C)cc1O, the pIC50 falls from 4.49 to less than 4.00. The first is the more potent here.

Going from CCCCCCCC/C=C\CCCCCCCCc1c(O)cc(O)c(C(C)=O)c1O to CCCCCCCCCCCCCCCCCCc1c(O)cc(O)c(C(C)=O)c1O, the pIC50 rises from less than 4.00 to 4.59.

With CCCCCCCC/C=C\CCCCCCCCOc1cc(O)c(C(C)=O)c(OCCCCCCCC/C=C\CCCCCCCC)c1 the pIC50 was less than 4.00.

tested on: A549; assay: Cytotoxicity against human A549 cells after 72 hrs by XTT assay; format: functional, cell-based; details: A549, 72 h; summary of the method: as §1

First: CC(=O)c1c(O)cc2c(c1O)CCC(C)(CC/C=C(\C)CCC=C(C)C)O2 (configuration not stated)
Second: CC(=O)c1c(O)cc(O)c(C/C=C(\C)CCC=C(C)C)c1O
The pIC50 of the first is lower: less than 4.00 for the first, 4.70 for the second.

CCCCCCCCCCCCCCCCCCOc1cc(O)c(C(C)=O)c(O)c1 and CCCCCCCCCCCCCCCCCCOc1cc(O)cc(O)c1C(C)=O cannot be ordered by pIC50: less than 4.00 for the first, less than 4.00 for the second.

CC(=O)c1c(O)cc2c(c1O)CCC(C)(C)O2 and CC(=O)c1c(O)cc(O)c2c1OC(C)(C)CC2 cannot be ordered by pIC50: less than 4.00 for the first, less than 4.00 for the second.

First: CC(=O)c1c(OC/C=C(\C)CC/C=C(\C)CCC=C(C)C)cc(O)c(C/C=C(\C)CC/C=C(\C)CCC=C(C)C)c1O
Second: CC(=O)c1c(O)c(C/C=C(\C)CCC=C(C)C)c(O)c(C/C=C(\C)CCC=C(C)C)c1O
The pIC50 of the first is lower: less than 4.00 for the first, 4.49 for the second. The second is the more potent here.

First: CC(=O)c1c(O)c(CC=C(C)C)c(O)c(CC=C(C)C)c1O
Second: CC(=O)c1c(O)cc(O)c(C/C=C(\C)CC/C=C(\C)CCC=C(C)C)c1O
The pIC50 of the first is lower: less than 4.00 for the first, 4.66 for the second. The second is the more potent here.

First: CCCCCCCC/C=C\CCCCCCCCOc1cc(O)cc(O)c1C(C)=O
Second: CCCCCCCC/C=C\CCCCCCCCOc1cc(O)c(C(C)=O)c(O)c1
The pIC50 of the first is lower: less than 4.00 for the first, 4.51 for the second. The second is the more potent here.

CC(=O)c1c(O)cc(O)cc1OC/C=C(\C)CC/C=C(\C)CCC=C(C)C and CC(=O)c1c(O)cc(OC/C=C(\C)CC/C=C(\C)CCC=C(C)C)cc1O are the same in pIC50: 4.49 for the first, 4.49 for the second.

COc1cc(O)c(C(C)=O)c(OC)c1 [XANTHOXYLIN] and CC(=O)c1c(O)cc(O)cc1OCC=C(C)C cannot be ordered by pIC50: less than 4.00 for the first, less than 4.00 for the second.

CC(=O)c1c(O)cc(OCC=C(C)C)cc1O and CC(=O)c1c(O)cc(O)cc1O [2,4,6-TRIHYDROXYACETOPHENONE] cannot be ordered by pIC50: less than 4.00 for the first, less than 4.00 for the second.

CC(=O)c1c(O)c2c(c3c1OC(C)(C)CC3)OC(C)(C)CC2 and CC(=O)c1ccc(C)cc1O cannot be ordered by pIC50: less than 4.00 for the first, less than 4.00 for the second.

First: CCCCCCCC/C=C\CCCCCCCCc1c(O)cc(O)c(C(C)=O)c1O
Second: CCCCCCCCCCCCCCCCCCc1c(O)cc(O)c(C(C)=O)c1O
The pIC50 of the first is lower: less than 4.00 for the first, 4.49 for the second. The second is the more potent here.

Work on CCCCCCCC/C=C\CCCCCCCCOc1cc(O)c(C(C)=O)c(OCCCCCCCC/C=C\CCCCCCCC)c1 yielded a pIC50 of less than 4.00.
